# Screening data as filed in PubChem BioAssay.
# GSK3A inh – blockers of GSK3A enzyme activity – biochemical, luminescence, cell-free homogeneous, HTS, primary screen; Glycogen synthase kinase-3 alpha (Homo sapiens), P49840; GSK-3 alpha kinase, ADP-Glo luminescence, 60 min; inhibition, % at 10 µM; 320,000 tested, 0.1% active; AID 2650, 2010;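 active = more than half of replicates show inhibition above 20%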;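 also: GST-tagged GSK-3 alpha with peptide substrate and 25 µM ATP; 0% = DMSO neutral wells and 100% = GW8510 positive control wells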
# STK33 kinase inh – inhibitors of purified STK33 kinase, primary screen, biochemical, ADP-Glo luminescence, homogeneous, cell-free. Serine/threonine-protein kinase 33 (Homo sapiens), Q9BYT3. MBP phosphorylation. 320,000 tested, 0.073% active. inhibition, % at 10 µM;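 active = inhibition at or above 25%, using the most active replicate where run in duplicate; inactive = inhibition below 25%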
# DSG3 Ab inh – inhibitors of pemphigus antibody binding to DSG3, primary screen, biochemical, bead-based, flow cytometry, scFv-GFP | binding (percent of control), % at 10 µM | DSG3-coupled beads, scFv-anti-DSG3-GFP binding; active compounds read low | 310,000 tested, 0.48% active | Desmoglein-3 (Homo sapiens), P32926;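 active = binding more than 3 SD below its plate's average and above zero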;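 also: hits lower antibody fragment binding to DSG3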
# GSK3B inh – human GSK3beta kinase inhibitors, primary screen, biochemical, cell-free homogeneous, HTS; Glycogen synthase kinase-3 beta (Homo sapiens), P49841; 300,000 tested, 0.038% active; activity score (negative = inhibition), % at 10 µM; GST-GSK3beta kinase, ADP-Glo luminescence, 60 min; active compounds read low; AID 2097, 2009;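 active = more than half of replicate wells score below -50%, meaning over 50% inhibition versus plate controls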;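 also: 0% = median DMSO wells and -100% = median GW8510 positive control wells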
# Target sequence (P49841 whole entry, looked up): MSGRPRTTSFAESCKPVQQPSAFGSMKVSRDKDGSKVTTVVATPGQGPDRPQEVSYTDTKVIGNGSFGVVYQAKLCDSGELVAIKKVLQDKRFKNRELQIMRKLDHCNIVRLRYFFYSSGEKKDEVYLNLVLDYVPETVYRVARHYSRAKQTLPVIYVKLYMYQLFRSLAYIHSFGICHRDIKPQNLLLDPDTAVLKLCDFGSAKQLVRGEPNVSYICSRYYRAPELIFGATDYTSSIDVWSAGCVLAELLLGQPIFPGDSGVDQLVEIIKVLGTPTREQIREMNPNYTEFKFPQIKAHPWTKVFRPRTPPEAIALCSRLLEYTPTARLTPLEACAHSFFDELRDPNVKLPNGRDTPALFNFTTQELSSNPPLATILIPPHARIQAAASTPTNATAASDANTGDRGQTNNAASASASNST
#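 Test system – GST-tagged human GSK3beta kinase, cell-free · Incubation – 60 min enzyme reaction, room temperature · Signal – ADP-Glo luminescence · Also added – peptide substrate and ATP at 25 µM · Controls – DMSO neutral wells and GW8510 at 20 µM as positive · Buffer or medium – Tris/MgCl2 kinase buffer · Measure – Luminescence-derived activity versus plate DMSO and GW8510 wells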
# MT1-MMP act inh – blockers of MT1-MMP proenzyme processing, primary screen, HT1080 RFP-PRO-GFP cells, GFP/RFP fluorescence. AID 651647, 2012. 360,000 tested, 0.061% active. Matrix metalloproteinase-14 (Homo sapiens), P50281. GFP/RFP ratio fluorescence, overnight; percent of plate control window, DMSO zero. GFP/RFP ratio change, % at 20 µM;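 active = GFP/RFP ratio change of at least 30% with cell ATP level not reduced by more than half and red fluorescence within 50% of control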
#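 Assay system – RFP-PRO-GFP reporter HT1080 cells · Compound dosing – single dose of 20 µM compound, 1% DMSO final · Incubation – overnight compound exposure at 37 °C · Measure – GFP/RFP fluorescence ratio · Benchmarks – DMSO wells and RFP-L50D-GFP cells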
# MT1-MMP conf – MT1-MMP activation inhibitors, hit retest, confirmation, single concentration, fluorescence, HT1080 RFP-PRO-GFP cells; shares compounds with MT1-MMP act inh; GFP and RFP fluorescence ratio, overnight; inhibition, % at 20 µM; 200 tested, 10% active; AID 652235, 2013;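 active = inhibition of at least 50% in the primary cell screen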
# * hit, by the source's call; . = not tested or not shown. Rows were chosen to be rich in hits. Some 0.63% of all compounds tested hit in one or more screens of this group.
SMILES,GSK3A inh,STK33 kinase inh,DSG3 Ab inh,GSK3B inh,MT1-MMP act inh,others
Cc1ccc(S(=O)(=O)C[C@@H]2OC[C@H](C(C)C)N2S(=O)(=O)c2ccc(C)cc2)cc1,.,.,.,.,-3.2,
CN1/C(=C\C=N\NC(=O)c2ccc(O)cc2)C(C)(C)c2ccccc21,10.1,16.4,119.1,-0.3,59.2*,MT1-MMP conf=36.6
CN1/C(=C\C(=O)c2cncc(Br)c2)C(C)(C)c2ccccc21,1.2,0.4,101.3,-3.3,31.5*,MT1-MMP conf=38.6
O=C1Nc2cc(C(=O)NCCN3CCCCCC3)ccc2S/C1=C/c1ccccc1F,.,.,108.0,.,-1.8,
CNc1c(C(=O)O)ccc2c1C(=O)c1ccccc1C2=O,8.2,9.8,102.3,0.0,34.3*,MT1-MMP conf=26.0
O=C(CSc1nc(-c2ccccc2Cl)ns1)NCc1ccco1,4.2,-0.6,.,-3.0,4.4,
CCOc1ccc(CCN2C(=S)N([C@@H](Cc3ccc(O)cc3)CN3CCC[C@@H]3CN3C(=S)NC[C@@H]3CC(C)C)C[C@@H]2Cc2ccc(O)cc2)cc1,.,.,.,.,-7.3,
CC1=NN(c2ccccc2)C(=O)C1N=Nc1ccc(N)cc1 (stereo unspecified),1.4,-0.3,97.5,-1.7,52.5*,MT1-MMP conf=62.4*
Cc1[nH]n(-c2ccccc2)c(=O)c1N=Nc1ccccc1,2.5,-3.9,85.5,-2.5,2.0,
CC(=O)/C=C1\N(C)c2ccc(C)cc2C1(C)C,-0.8,-0.1,81.5,2.0,47.0*,MT1-MMP conf=27.0
COc1ccc(S(=O)(=O)N2CCC[C@H]2C(=O)N2CCC[C@H]2C(=O)NCc2ccncc2)cc1C,.,.,.,.,4.9,
Cc1ccc(C(=O)NC(=S)/C=C2\N(C)c3ccccc3C2(C)C)cc1,-0.5,-0.5,110.6,-0.3,40.3*,MT1-MMP conf=23.2
O=C(NCCc1c[nH]c2ccccc12)C(=O)Nc1ccccc1,-2.5,-0.2,64.0*,-0.6,-1.5,
COC(=O)CCC(=O)OC1(C)C(=O)C=C2C=C(c3ccsc3)OC=C2C1=O (stereo unspecified),-1.1,-0.1,43.1*,-1.2,16.4,
COc1ccccc1Nc1ccc(N)cc1,-0.9,0.5,38.9*,2.0,12.1,
COc1ccc2[nH]c3c(c2c1)CCN1C(=O)C(CC(=O)NCc2cccc(C(F)(F)F)c2)C[C@H](C(=O)N2CCCCC2)[C@@]31C (stereo partly specified),.,.,78.6*,.,-10.1,
CCOC(=O)Nc1ccc(Oc2ccccc2)cc1,-1.6,-0.4,95.6,3.0,4.9,
Nc1ccc(NC(=O)c2ccccc2)c2c1C(=O)c1ccccc1C2=O,0.9,0.7,109.0,-3.9,38.3*,MT1-MMP conf=26.7
CN(C)c1ccc(N=Cc2cccn2C)cc1,2.5,0.5,92.4,2.6,39.2*,MT1-MMP conf=1.7
COc1ccc(S(=O)(=O)N2CCC(NC(=O)c3ccccc3)CC2)cc1,1.9,-1.1,89.7,0.5,2.9,
Cc1cccc(N=c2oc3cc(O)ccc3cc2C(N)=O)c1,55.8*,19.1,.,0.4,-30.3,
CC1(C)Oc2ccc3ccc(=O)oc3c2-c2cnoc21,8.0,2.8,.,2.0,-1.2,
Cc1ccc(F)cc1-c1cc2nc(NCCCN(C)C)n(C)c(=O)c2s1,.,.,.,.,-1.5,
O=C(NNc1c2ccccc2nc2ccccc12)c1ccc(Cl)cc1,-2.2,0.9,95.7,0.5,40.1*,MT1-MMP conf=26.2
COC(=O)[C@]12CCCCC=C1N(Cc1cccc3ccccc13)C(=O)[C@H](CC(=O)NCC1CCCCC1)C2,.,.,.,.,-12.7,
SMILES,GSK3A inh,STK33 kinase inh,DSG3 Ab inh,GSK3B inh,MT1-MMP act inh,others
CC1C(=O)N(Cc2cn(CC3CCCCC3)nn2)CCS(=O)(=O)N1Cc1ccc(-c2ccc(Cl)cc2)cc1 (stereo unspecified),.,.,96.8,.,39.6*,MT1-MMP conf=11.3
Cc1c(N)c(C(C)(C)C)cc(C(C)(C)C)c1[N+](=O)[O-],-1.1,-0.7,107.0,1.0,2.0,
CC1CCCN(c2sc(S(C)(=O)=O)nc2S(=O)(=O)c2ccc(Cl)cc2)C1 (stereo unspecified),-0.6,-1.0,103.6,3.9,-8.3,
O=C(Nc1ccc(Cl)cc1)c1cccs1,-1.4,.,99.3,1.0,2.0,
C[C@H](O)[C@@H]1CN2CCc3c([nH]c4ccccc34)[C@@H]2C[C@@H]1N(C)Cc1cc(Cl)cc(Cl)c1,.,.,101.0,.,-6.6,
Fc1ccc(-c2nc3c4ccccc4ccn3c2Cc2ccsc2)cc1,.,.,.,.,-0.1,
Cc1ccc(/C=C2\SC(N)=NC2=O)s1,-1.6,1.2,127.8,2.8,-19.5,
Clc1ccc(-c2ccc(C=Nc3ccc(N4CCOCC4)cc3)o2)c(Cl)c1,-0.1,-1.3,26.7*,2.3,-2.2,
Cc1ccn(C(=O)c2ccc(NC(=O)C3CC3)cc2)n1,-2.1,-1.4,73.5*,-3.5,-5.5,
COc1ccccc1N=c1oc2cc(O)ccc2cc1C(=O)NCC1CCCO1 (stereo unspecified),0.2,-3.1,.,0.9,0.3,
CCC(=O)N1CCC(C)(C(=O)NCc2ccc(F)cc2)C1 (stereo unspecified),.,.,.,.,4.8,
COc1ccc(-c2nn(-c3ccccc3)cc2/C=N/NS(=O)(=O)c2ccccc2)cc1,-2.0,2.6,97.4,-0.6,2.2,
CC1(C(=O)Nc2ccc3c(c2)OCCO3)CSCC(=O)N1CC(F)(F)F (stereo unspecified),.,.,.,.,5.1,
COc1cc(/C(C)=N/NC(=O)c2nnn(-c3nonc3N)c2-c2cccs2)ccc1O,-0.6,-0.6,110.9,-1.6,-6.9,
Cc1cc(C(=O)NNC(=O)c2ccc(Cl)cc2)c2ccccc2n1,-0.4,-0.3,111.3,.,0.7,
CCc1nc2ccc(C(=O)Nc3cc(-c4ccccc4)ccc3OC)cn2c1N(CCN(C)C)CC1CC1,.,.,.,.,-10.6,
O=C(Cn1cnc2c(nnn2Cc2ccccc2)c1=O)c1ccccc1,-1.5,0.0,105.3,1.6,1.3,
COc1ccccc1N1CCN(C2C(=O)Nc3ccccc3-n3nnnc32)CC1 (stereo unspecified),.,.,.,.,-0.5,
O=C(CN1C(=O)/C(=C2/SC(=S)N(CCS(=O)(=O)O)C2=O)c2ccccc21)Nc1cccc(Br)c1,1.3,-0.7,124.9,.,2.5,
O=C1c2ccccc2C(=O)c2c(NCCCN(CCO)CCO)cccc21,.,.,107.3,-7.3,30.1*,MT1-MMP conf=28.1
CCCn1c(=NC(=O)CCS(=O)(=O)c2ccccc2)sc2cc(S(N)(=O)=O)ccc21,1.7,1.6,103.0,-8.5,.,
COc1ccc(-c2nnc(NC(=O)CSc3ccc(Cl)cc3)s2)cc1OC,-0.6,-1.1,98.1,4.1,36.7*,MT1-MMP conf=6.2
